Source: ChEMBL document CHEMBL1121974, “Structure-activity relationships of some technetium-99m labeled [(thioethyl)amino] carboxylates” (J Med Chem, 1982)
Each block holds one compound with its values, some of them ahead of it.

What was measured:
[1] = system: Mus musculus; experiment: Percent injected radioactivity was determined in urine after intravenous administration into the tail vein of male swiss albino mice after 60 min; format: ADME, organism-based; set-up: concentration or dose not given beside the values; conditions: in vivo, 1 h
Outline: (§1)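 Mice weighing 20–25 g received 0.2 mL (2 μCi) and were held in metabolic cages. At 60 min they were killed with ether, with the penis ligated. Organs were γ-counted, tail counts were subtracted from the dose, and values are the mean of five ±SD.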

[2] = system: Mus musculus; experiment: Percent injected radioactivity was determined in liver and gallbladder after intravenous administration into the tail vein of male swiss albino mice after 60 min; format: ADME, organism-based; set-up: concentration or dose not given beside the values; conditions: in vivo, 1 h; outline: as §1
[3] = system: Mus musculus; experiment: Percent injected radioactivity was determined in muscle after intravenous administration into the tail vein of male swiss albino mice after 60 min; format: ADME, organism-based, Muscle tissue; set-up: concentration or dose not given beside the values; conditions: in vivo, 1 h; outline: as §1
[4] = system: Mus musculus; experiment: Percent injected radioactivity was determined in blood after intravenous administration into the tail vein of male swiss albino mice after 60 min; format: ADME, organism-based; conditions: in vivo, 1 h; outline: as §1
[5] = system: Mus musculus; experiment: Percent injected radioactivity was determined in intestine after intravenous administration into the tail vein of male swiss albino mice, after 60 min; format: ADME, organism-based; conditions: in vivo, 1 h; outline: as §1
[6] = system: Mus musculus; experiment: Percent injected radioactivity was determined in kidney after intravenous administration into the tail vein of male swiss albino mice after 60 min; format: ADME, organism-based; conditions: in vivo, 1 h; outline: as §1
[7] = Acidity constant pK3 was measured; format: ADME; conditions: read-out: pK3
Outline: (§2)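 Acid-base titration of the free ligands over a pH range, followed by the chemical shifts of nonlabile protons. Macroscopic constants were assigned to the COOH, SH and NH⁺ dissociation steps; microscopic constants were not obtained.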

[8] = Acidity constant pK1 was measured; format: ADME; conditions: read-out: pK1; outline: as §2
[9] = Acidity constant pK2 was measured; format: ADME; conditions: read-out: pK2; outline: as §2
[10] = Acidity constant pK3' was measured; format: ADME; conditions: read-out: pK3'; outline: as §2

Compound: O=C(O)CN(CCSCc1ccccc1)CC(=O)O
Radioactivity [1]: 11.371%
Radioactivity [2]: 8.429%
Radioactivity [3]: 3.32%
pKa [7]: 9.1
Radioactivity [4]: 2.627%
Radioactivity [5]: 58.02%
pKa [8]: 2.1
Radioactivity [6]: 2.083%

Compound: O=C(O)CN(CCS)CC(=O)O
Radioactivity [1]: 52.11%
Radioactivity [2]: 1.92%
Radioactivity [3]: 7.553%
pKa [7]: 10.6
pKa [9]: 7.7
Radioactivity [4]: 3.598%
Radioactivity [5]: 4.743%
pKa [8]: 1.9
Radioactivity [6]: 5.677%

Compound: Cl.O=C(O)CNCCS
Radioactivity [1]: 36.323%
Radioactivity [2]: 5.448%
Radioactivity [3]: 6.988%
pKa [7]: 11.6
pKa [9]: 8.5
Radioactivity [4]: 4.176%
Radioactivity [5]: 16.702%
pKa [8]: 2.6
Radioactivity [6]: 5.318%

Compound: O=C(O)C(S)C(S)C(=O)O (stereo not drawn)
Radioactivity [1]: 30.04%
Radioactivity [2]: 12.617%
Radioactivity [3]: 24.17%
Radioactivity [4]: 18.873%
Radioactivity [5]: 5.693%
Radioactivity [6]: 21.823%

The remaining lines, values ahead:

Radioactivity [1]: 34.1%
Radioactivity [2]: 8.568%
Radioactivity [3]: 3.56%
Radioactivity [4]: 4.55%
Radioactivity [5]: 25.533%
Radioactivity [6]: 3.567%
Compound: CCSCCN(CC(=O)O)CC(=O)O

Radioactivity [1]: 15.967%
Radioactivity [2]: 12.7%
Radioactivity [3]: 4.013%
Radioactivity [4]: 2.8%
Radioactivity [5]: 52.4%
Radioactivity [6]: 2.767%
Compound: CCCCSCCN(CC(=O)O)CC(=O)O

Radioactivity [1]: 50.09%
Radioactivity [2]: 3.085%
Radioactivity [3]: 7.97%
pKa [7]: 9.2
Radioactivity [4]: 4.64%
Radioactivity [5]: 8.9%
pKa [8]: 2.3
Radioactivity [6]: 4.24%
Compound: O=C(O)CN(CCSSCCN(CC(=O)O)CC(=O)O)CC(=O)O

Radioactivity [1]: 9.74%
Radioactivity [2]: 22.748%
Radioactivity [3]: 5.254%
Radioactivity [4]: 4.41%
Radioactivity [5]: 51.3%
Radioactivity [6]: 1.842%
Compound: O=C(O)CN(CCSc1ccc2ccccc2c1)CC(=O)O

Radioactivity [1]: 39.5%
Radioactivity [2]: 4.3%
Radioactivity [3]: 3.472%
pKa [7]: 11.6
pKa [9]: 9
Radioactivity [4]: 3.46%
Radioactivity [5]: 16.924%
pKa [10]: 4.6
pKa [8]: 1.1
Radioactivity [6]: 5.62%
Compound: O=C(O)CN(CCS)CCN(CCS)CC(=O)O
